Hits are enriched below; roughly 1.9% of the tested compounds scored in any of these assays.
XiGFP reactiv = X-chromosome reactivation activator; AID 743238; hit rate 0.055% among 360,000; activation, % at 7.58 µM; XiGFP mouse fibroblasts, % GFP-positive cells imaging, 3 d; cells co-treated with 5-aza-dC sensitizer; scaled so ellipticine positive control = 100%;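 active = mean normalized replicate activation at least 10% and every replicate at or above 10%; inconclusive = only one of the two criteria met; inactive = mean below 10% and not all replicates reach 10%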;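 note: 0% = median of on-plate neutral control wells and 100% = ellipticine 6 µM median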
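System: 68-5-11 XiGFP fibroblast line; Timing: 3 days compound exposure; Compound dosing: one concentration, pinned; Benchmarks: positive control ellipticine, 6 µM final; Buffer or medium: DMEM containing 5-aza-dC.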
CFTR F508del cor = CFTR F508del correction in bronchial cells; CFBE cells, YFP halide quenching; stimulated with forskolin plus potentiator P3; % fluorescence drop versus neutral controls; hit rate 0.36% among 350,000; AID 720511; activity (quench increase), % at 7.58 µM;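 active = mean added fluorescence quench of at least 8% versus neutral control, with both replicates also reaching 8%; inconclusive = only one of the mean or replicate conditions met; inactive = mean below 8% and not both replicates reaching 8%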;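 note: cells transiently co-express mutant CFTR-F508del with the halide-sensitive YFP; corrector assay measuring rescue of mutant channel to the surface after 24 h compound exposure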
FN deposition inh = fibronectin deposition inhibition; AH1F fibroblasts, Alexa488-fibronectin deposition fluorescence, overnight; inhibition, % at 12.6 µM; hit rate 0.086% among 350,000; AID 743247;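 active = mean inhibition across replicates of 30% or more, regardless of how many single replicates reach that level; inconclusive = mean under 30% yet at least half of replicates reach 30%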;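 note: positive control wells lacked labelled fibronectin entirely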
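Material: AH1F fibroblasts assembling fluorescent fibronectin matrix; amount: 10000 AH1F cells/well; medium: DMEM, 2% serum; reagent: Alexa488-fibronectin, 24 nM final in well; dosing: single compound dose, delivered by pin transfer; incubation: 1 h adhesion, overnight exposure; detection: fluorescence after three HBSS washes, excitation 485 nm, emission 525 nm; measure: fibronectin deposition inhibition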
Cneo AK release = causes C. neoformans cell lysis. adenylate kinase release luminescence, 4 h; normalised: neutral wells 0, clomiphene wells 100. lysis activity, % at 15 µM. hit rate 0.2% among 360,000;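 active = mean lysis activity across replicates of at least 80%, whatever share of replicates individually reach that level; inactive = mean lysis activity below 80%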
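Assay system: Cryptococcus neoformans yeast cells / Dosing: single-point compound dose / Timing: 4 h at 37 °C static, read 1 h later / Measured by: luminescence of released adenylate kinase using an AK detection reagent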
PGC1a acetyl inh = modulators of PGC1a acetylation; U2OS PGC1a acetylation, AlphaScreen anti-acetyl-lysine; with virally co-expressed GCN5 acetyltransferase; inhibition, % at 15.6 µM; hit rate 0.17% among 350,000;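 active = every replicate shows inhibition of at least 40%; inconclusive = mean inhibition at least 40% but some replicate below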;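 note: 0% = neutral control wells and 100% = positive control wells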
DENV2 CPE = protects cells from dengue virus 2 cytopathic effect. DENV2-infected cells, cytopathic effect rescue, plate reader. CPE inhibition, % at 9.99 µM. hit rate 1.7% among 350,000. AID 651640; in the data active = CPE inhibition above about 20%, passing the limit was not always enough; inconclusive = no clear call, values can overlap the other calls; tested in BHK-21 cells;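 note: 0% = median of neutral control wells and 100% = median of positive control wells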
Numbers without * were called inactive; ? = inconclusive; . = no result given.

SMILES | XiGFP reactiv | CFTR F508del cor | FN deposition inh | Cneo AK release | PGC1a acetyl inh | DENV2 CPE
COC(=O)C[C@H]1c2cc(C(F)(F)F)ccc2S(=O)(=O)N1Cc1ccc(OC)cc1 | 0.2 | -2.5 | -10.0 | -0.1 | -105.6 | 20.2*
C[C@@H]1CCCCO[C@@H](CN(C)S(=O)(=O)c2ccc(Cl)cc2)[C@H](C)CN([C@@H](C)CO)C(=O)c2cc(N(C)C)ccc2O1 | -0.9 | 1.0 | . | . | 2.3 | .
Cc1noc(C)c1S(=O)(=O)Nc1ccc2c(c1)C(=O)N([C@H](C)CO)C[C@H](C)[C@@H](CN(C)C(=O)CCCN(C)C)OCCCC[C@H](C)O2 | -0.1 | -1.4 | . | -17.1 | 6.3 | 79.0*
CCCC(=O)Nc1ccc2c(c1)OC[C@@H](C)N(CCC(F)(F)F)C[C@@H](C)[C@H](OC)CN(C)C2=O | 0.4 | -2.0 | -3.5 | . | 3.9 | -16.3
COc1ccccc1C#Cc1ccc2c(c1)O[C@@H](CN(C)C)[C@@H](C)CN([C@H](C)CO)S2(=O)=O | -0.9 | -1.9 | 16.1 | . | -21.7 | .
O=C(C[C@H]1C[C@@H]2c3cc(NS(=O)(=O)c4ccc(F)cc4)ccc3O[C@@H]2[C@H](CO)O1)NCc1ccncc1 | 0.0 | -2.4 | -1.1 | 1.6 | -7.4 | -5.9
C[C@@H]1CCCCO[C@@H](CN(C)C(=O)c2ccccc2)[C@@H](C)CN([C@H](C)CO)C(=O)c2cc(NC(=O)CCCCCC(=O)Nc3ccccc3N)ccc2O1 | 0.0 | -0.4 | 7.4 | -3.0 | -3.5 | 4.7
Cc1cccc(/C=N/Nc2cc(N3CCOCC3)nc(N3CCOCC3)n2)c1 | 0.1 | -12.2 | 35.6* | . | . | -8.2
CO[C@@H]1CN(C)C(=O)c2ccc(NS(=O)(=O)c3ccc(-c4ccccc4)cc3)cc2OC[C@H](C)NC[C@@H]1C | -0.1 | -2.3 | -12.6 | 52.9 | -4.0 | -4.4
C[C@@H]1CCCCO[C@H](CN(C)CC2CCCCC2)[C@@H](C)CN([C@H](C)CO)C(=O)c2cc(NC(=O)CCC(F)(F)F)ccc2O1 | -0.2 | 1.9 | . | -3.3 | -0.8 | 52.2*
Cc1noc(C)c1NC(=O)Nc1ccc2c(c1)C(=O)N([C@H](C)CO)C[C@H](C)[C@H](CN(C)S(C)(=O)=O)OCCCC[C@H](C)O2 | 0.0 | 0.7 | . | 1.0 | 5.8 | -5.7
Cc1ccc(S(=O)(=O)Nc2ccc3c(c2)CC(=O)N([C@H](C)CO)C[C@@H](C)[C@@H](CN(C)C(=O)Nc2cccc4ccccc24)O3)cc1 | 0.2 | -1.2 | . | 3.5 | -16.8 | 16.8
COc1ccc(NC(=O)Nc2cccc3c2O[C@H](CN(C)C(=O)NC2CCCCC2)[C@H](C)CN([C@@H](C)CO)C3=O)cc1 | -0.6 | 1.2 | 2.6 | 56.8 | 5.3 | 88.4*
COc1ccc2c3c(n(C)c2c1)[C@H](CO)N(C(=O)C1CCOCC1)CC31CN(C(=O)C2CC2)C1 | 0.0 | 0.3 | -3.6 | . | . | 21.9*
Cc1nc(Sc2ccc(Cl)cc2)c(C#N)c(C)c1[N+](=O)[O-] | 0.2 | -0.3 | -8.6 | -0.8 | -26.3 | 17.3
CCCNC(=O)NC[C@H]1[C@H](c2ccc(C3=CCCCC3)cc2)[C@@H](CO)N1C(C)=O | 0.0 | 2.2 | 12.7 | 6.2 | -0.6 | 21.6*
COc1ccc2c3c([nH]c2c1)[C@H](CO)N(C(=O)NC(C)C)CC31CN(C(=O)C2CCCCC2)C1 | 0.3 | -1.8 | . | . | 2.6 | ?
Cc1nc(S(=O)(=O)N[C@H]2CCN(Cc3ccc(OCCO)cc3)C2)cn1C | . | 1.3 | . | -4.7 | . | 3.2
O=C1[C@H]2[C@@H](/C=C/c3ccccc3)N3C(=O)CN(CCO)C(=O)[C@@]3(Cc3ccccc3)[C@H]2C(=O)N1c1ccccc1 | -0.1 | 1.4 | -1.0 | -3.9 | 15.8 | 56.5*
O=C(O)COc1ccccc1-c1nc(-c2ccccc2)c(-c2ccccc2)[nH]1 | 0.0 | 1.0 | -1.8 | 3.3 | -2.3 | -2.5
COCC(=O)Nc1ccc2c(c1)OC[C@@H](C)N(Cc1ccccc1OC)C[C@H](C)[C@@H](OC)CN(C)C2=O | 0.2 | -2.0 | 8.3 | -0.1 | -2.4 | -7.7
Cc1ccc(S(=O)(=O)/N=C2/C=C(Sc3ncn[nH]3)C(=O)c3ccccc32)cc1 | . | . | . | 2.8 | 77.2* | .
C[C@@H]1CN([C@@H](C)CO)C(=O)c2cc(NC(=O)Nc3ccc(C(F)(F)F)cc3)ccc2O[C@@H](C)CCCCO[C@@H]1CN(C)C(=O)NC1CCCCC1 | 0.2 | 3.5 | . | -3.4 | 10.2 | 59.6*
C[C@@H]1CCC[C@]2(O[C@@H](CCO)C[C@@H](O)[C@@H]2O)O1 | 0.4 | 4.7 | -7.3 | 0.1 | -6.5 | 34.5*
CCOC(=O)c1ccc(NC(=O)O[C@H]2[C@H](OC(=O)Nc3ccccc3)[C@@H](OC(=O)Nc3ccccc3)[C@@H](OC)O[C@@H]2CO)cc1 | . | -5.4 | . | -3.7 | . | -1.1
SMILES | XiGFP reactiv | CFTR F508del cor | FN deposition inh | Cneo AK release | PGC1a acetyl inh | DENV2 CPE
CC(C)NC(=O)N1[C@@H](CO)[C@@H](c2ccccc2)C12CN(Cc1ccccc1)C2 | 0.2 | -1.4 | . | . | -8.7 | 27.8*
C[C@@H]1CCCCO[C@@H](CN(C)C(=O)c2ccncc2)[C@@H](C)CN([C@H](C)CO)C(=O)c2cc(NC(=O)CCCCCC(=O)Nc3ccccc3N)ccc2O1 | -0.1 | -2.5 | -4.1 | -0.8 | 99.2* | -12.5
C[C@H]1CN([C@@H](C)CO)C(=O)c2cccc(NC(=O)C3CCCCC3)c2O[C@H]1CN(C)S(=O)(=O)c1ccccc1 | 0.0 | -4.2 | . | -0.6 | -9.5 | 2.4
CC(=O)/C(C#N)=C1\NC(=O)C(Cc2ccc(C)c(Cl)c2)S1 (configuration not stated) | 0.4 | ? | -1.7 | -4.2 | -15.0 | 87.0*
O=C(c1cccc(F)c1)N1CCCCN2[C@H](C1)[C@@H](c1ccc(-c3ccncc3)cc1)[C@@H]2CO | 0.3 | -0.6 | . | -5.1 | -4.3 | 9.3
COc1ccc(-n2c(-c3cc(-c4ccccc4)sc3N)n[nH]c2=S)cc1 | -0.1 | 3.7 | -13.7 | . | . | 5.4
COc1cc(/C=C(\NC(C)=O)C(=O)Nc2ccc(NC(C)=O)cc2)ccc1OC(C)=O | 0.1 | . | -8.6 | . | . | .
O=C(Nc1ccn(CCCNCCN2CCOCC2)c(=O)n1)OCc1ccccc1 | -0.1 | 1.0 | -28.7 | -1.4 | -6.1 | 8.6
CC(C)(C)[C@H]1C=C(C(=O)N2CCCCCCC2)O[C@@H](OCc2ccc(CO)cc2)C1 | . | 1.6 | . | 5.6 | -18.2 | 28.9*
C[C@H](CO)N1C[C@H](C)[C@@H](CN(C)C(=O)c2ccccc2)OCCCC[C@H](C)Oc2ccc(NC(=O)C3CCCCC3)cc2C1=O | -0.8 | 0.1 | . | 1.0 | 11.8 | 33.6*
CCS(=O)(=O)Nc1ccc2c(c1)C(=O)N(C)C[C@@H](OC)[C@H](C)CN[C@H](C)CO2 | 0.0 | . | -2.3 | 5.2 | . | -4.8
CCCCNC(=O)c1onc(CSc2ccccc2F)c1C(=O)O | 0.6 | -1.7 | -6.0 | 1.5 | 0.1 | ?
